The text below walks through data of PMC11608545 (International Journal of Nanomedicine, 2024).

Values after ≈ are worked out from the molar mass of the structure shown.

Broadly, the IC50 is the point on the concentration scale where inhibition reaches its midpoint.

One data set deals with MV4-11. Put plainly: Antiproliferative activity, MTT assay. The conditions noted are these: for calculated selectivity index SI: IC50 MCF-10A / IC50 MV4-11; for IC50: MV4-11, 72 h. The class given is cell-based, human.
The test system of another data set is MCF-7. Put plainly: Antiproliferative activity, SRB assay. The format is cell-based, human. The conditions noted are these: for calculated selectivity index SI: IC50 MCF-10A / IC50 MCF-7.
The test system of the next data set is A-549. Put plainly: Antiproliferative activity, SRB assay. The format is cell-based, human. The conditions noted are these: for calculated selectivity index SI: IC50 MCF-10A / IC50 A-549.
The next data set deals with PC-3. Put plainly: Antiproliferative activity, SRB assay. The conditions noted are these: for calculated selectivity index SI: IC50 MCF-10A / IC50 PC3. The class given is cell-based, human.
Data set [1] has as its system MV4-11 cells. Put plainly: Apoptosis determination by Annexin V staining. The class given is cell-based, human. The conditions noted are these: MV4-11, 1.5 × IC50.
The test system of a further data set is MDA-MB-468 cells. Put plainly: Cell cycle analysis. The note with it: MDA-MB-468, 72 h, 1.5 × IC50. The class given is cell-based, human.
For data set [2], the system named is caspase-3/7 in MDA-MB-468 cells. Put plainly: Caspase-3/7 activity determination. The class given is cell-based, human. The note with it: MDA-MB-468, 24 h or 72 h, 1.5 × IC50.
Data set [3] has as its system MV4-11 cells. Put plainly: Cell cycle analysis. The format is cell-based, human. The conditions noted are these: MV4-11, 72 h, 1.5 × IC50.
The next data set relates to MCF-10A. Put plainly: cells. The class given is cell-based, human.
Data set [4] deals with caspase-3/7 in MV4-11 cells. Put plainly: Caspase-3/7 activity determination. The class given is cell-based, human. The note with it: MV4-11, 24 h or 72 h, 1.5 × IC50.
The next data set relates to MDA-MB-468. Put plainly: Antiproliferative activity, SRB assay. The class given is cell-based, human. The note with it: for calculated selectivity index SI: IC50 MCF-10A / IC50 MDA-MB-468; for IC50: MDA-MB-468, 72 h.
For data set [5], the system named is selected cancer cell lines (MV4-11, A549, PC-3, MDA-MB-468, MCF-7). Put plainly: Antiproliferative activity, all studied cancer cell lines together. The class given is cell-based, human. The conditions noted are these: read-out: IC50 values, range over all studied cancer cell lines; 72 h. Put shortly: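 Cells were seeded 24 h before treatment at 0.5×10^4 (A549), 0.75×10^4 (MDA-MB-468, MCF-7) or 1×10^4 (PC-3, MV4-11) cells/well. They were exposed 72 h to test compound at 1–625 μM in medium; loaded nanocarrier was dosed by encapsulated conjugate. Read-out was MTT (MV4-11) or SRB (others). Triplicates, 3–5 independent runs; IC50 per run, mean ± SD.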

For data set [6] the following is noted: background statement, no reference given, cited from earlier work.
Setting [7] is: SRB, n.a. = not active in the range concentration (5–625 μM).

Take `COc1ccc2c(c1)c(CC(=O)OC[C@@H](O)COP(=O)([O-])OCC[N+](C)(C)C)c(C)n2C(=O)c1ccc(Cl)cc1` [IND-LPC, 1-indomethacinoyl-2-hydroxy-sn-glycero-3-phosphocholine]: the “calculated selectivity index SI” value in the data set with MV4-11 is 2.23; in the data set on MCF-7 it was 0.87; in the data set on A-549, 0.25; with PC-3 it was 0.48; in the data set with MDA-MB-468, 2.56. Further, the “fold lower IC50 than free IND” value is listed as 66 fold in the data set with MV4-11 (MV4-11) and 100 fold with MDA-MB-468 (MDA-MB-468). Moreover, the IC50 stood at 3.1 ± 0.5 µM in the data set on MV4-11 (MTT); 7.9 ± 0.7 µM in the data set with MCF-7 (MCF-7, 72 h, SRB); 27.2 ± 4.9 µM in the data set on A-549 (A-549, 72 h, SRB); 14.4 ± 2.9 µM with PC-3 (PC3, 72 h, SRB); 2.7 ± 0.5 µM in the data set with MDA-MB-468 (setting [7]). For the same compound, in the data set on MV4-11 cells [1], the “effect on number of apoptotic (AnV+/PI+) cells” value was “slightly increased”. In addition, the entries for the “effect on cell cycle / cell death” value with MDA-MB-468 cells and in the data set on MV4-11 cells [3] were “strongly induces breast cancer cell death” and “strongly induced cell death”, respectively. Moreover, the caspase-3/7 activation result in data set [2] and in data set [4] was “higher level after 24 h than 72 h” throughout. The “toxicity towards MCF-10A at the active doses” value in the data set on MCF-10A (at 3.1 μM and 2.7 μM) is on record as “not toxic”. Moreover, the “times more active against MDA-MB-468 than MCF-7” value with MDA-MB-468 (MDA-MB-468 vs MCF-7) came out at 3 times.
As to `CCCCCCCCCCCCCCCC(=O)O[C@H](COC(=O)Cc1c(C)n(C(=O)c2ccc(Cl)cc2)c2ccc(OC)cc12)COP(=O)([O-])OCC[N+](C)(C)C` [IND-PA-PC, 1-indomethacinoyl-2-palmitoyl-sn-glycero-3-phosphocholine], the IC50 in the data set with MV4-11 (MTT) was 430 ± 104 µM; in the data set on MCF-7 (MCF-7, 72 h, SRB), 424 ± 14.4 µM; in the data set with A-549 (A-549, 72 h, SRB) it was 423 ± 84.1 µM; with PC-3 (PC3, 72 h, SRB) it was 563 ± 75.1 µM.
Turning to `CCCCCCCC/C=C\CCCCCCCC(=O)OC[C@H](COP(=O)([O-])OCC[N+](C)(C)C)OC(=O)Cc1c(C)n(C(=O)c2ccc(Cl)cc2)c2ccc(OC)cc12` [OA-IND-PC, 1-oleoyl-2-indomethacinoyl-sn-glycero-3-phosphocholine], the “calculated selectivity index SI” value in the data set on MV4-11 was 1.80; in the data set on MCF-7 it was 1.70; in the data set on A-549, 1.89; in the data set on PC-3, 1.75; with MDA-MB-468, 1.80. Also, the half-maximal inhibitory concentration (IC50) is 56.3 ± 0.8 µM with MV4-11 (MTT); 59.8 ± 2.1 µM in the data set on MCF-7 (MCF-7, 72 h, SRB); 53.8 ± 1.2 µM in the data set on A-549 (A-549, 72 h, SRB); 58 ± 11.9 µM in the data set on PC-3 (PC3, 72 h, SRB); 33.5 to 67.5 µM in data set [5]; 56.4 ± 0.6 µM in the data set with MDA-MB-468 (setting [7]). Also, in the data set on MV4-11 cells [1], the “effect on number of apoptotic (AnV+/PI+) cells” value is listed as “slightly increased”. Moreover, the “effect on cell cycle / cell death” value with MDA-MB-468 cells was “stopped the cell cycle in the G0/G1 phase, but did not induce cell death”; with MV4-11 cells [3], “strongly induced cell death”. The caspase-3/7 activation entry in [4] is listed as “strongly increased caspase activity in MV4-11 cells after 72 h”.
`CCCCCCCCCCCCCCCCCC(=O)OC[C@H](COP(=O)([O-])OCC[N+](C)(C)C)OC(=O)Cc1c(C)n(C(=O)c2ccc(Cl)cc2)c2ccc(OC)cc12` [SA-IND-PC, 1-stearoyl-2-indomethacinoyl-sn-glycero-3-phosphocholine]: the “calculated selectivity index SI” value with MV4-11 was 1.64; in the data set on MCF-7, 1.87; in the data set on A-549 it was 2.22; in the data set on PC-3, 2.34; in the data set with MDA-MB-468, 1.87. In addition, the half-inhibitory concentration (IC50) in the data set with MV4-11 (MTT) came to 329 ± 34.6 µM; with MCF-7 (MCF-7, 72 h, SRB) it was 288 ± 22.2 µM; in the data set on A-549 (A-549, 72 h, SRB), 243 ± 15.7 µM; with PC-3 (PC3, 72 h, SRB), 230 ± 15.8 µM; in the data set with MDA-MB-468 (setting [7]), 289 ± 12.2 µM.
On to `CCCCCCCCCCCCCCCC(=O)OC[C@H](COP(=O)([O-])OCC[N+](C)(C)C)OC(=O)Cc1c(C)n(C(=O)c2ccc(Cl)cc2)c2ccc(OC)cc12` [PA-IND-PC, 1-palmitoyl-2-indomethacinoyl-sn-glycero-3-phosphocholine], for which the “calculated selectivity index SI” value in the data set with MV4-11 is on record as 1.16; in the data set on MCF-7 it was 1.12; in the data set on A-549 it was 1.33; in the data set on PC-3 it was 1.33; with MDA-MB-468, 1.10. Further, the IC50 in the data set with MV4-11 (MTT) worked out at 268 ± 34.3 µM; in the data set on MCF-7 (MCF-7, 72 h, SRB), 276 ± 134 µM; in the data set with A-549 (A-549, 72 h, SRB), 233 ± 108 µM; in the data set on PC-3 (PC3, 72 h, SRB), 233 ± 0.6 µM; with MDA-MB-468 (setting [7]) it was 281 ± 35.9 µM.
With `CCCCCCCCCCCCCCCCCC(=O)O[C@H](COC(=O)Cc1c(C)n(C(=O)c2ccc(Cl)cc2)c2ccc(OC)cc12)COP(=O)([O-])OCC[N+](C)(C)C` [IND-SA-PC, 1-indomethacinoyl-2-stearoyl-sn-glycero-3-phosphocholine], the “calculated selectivity index SI” value in the data set with MV4-11 is reported as 1.90; with MCF-7 it was 1.33; with A-549, 1.51; in the data set on PC-3, 1.46; in the data set with MDA-MB-468, 1.42. Moreover, the IC50 in the data set on MV4-11 (MTT) was determined as 160 ± 59.7 µM; in the data set with MCF-7 (MCF-7, 72 h, SRB), 230 ± 10.3 µM; with A-549 (A-549, 72 h, SRB), 201 ± 23.5 µM; in the data set with PC-3 (PC3, 72 h, SRB), 209 ± 18.3 µM; in the data set with MDA-MB-468 (setting [7]), 214 ± 46.1 µM.
As to `COc1ccc2c(c1)c(CC(=O)O)c(C)n2C(=O)c1ccc(Cl)cc1` [IND, indomethacin, reference compound], the 50% inhibitory concentration (IC50) is 204 ± 41.5 µM in the data set with MV4-11 (Homo sapiens); 187 ± 19.4 µM with MCF-7 (Homo sapiens, MCF7, 72 h); 121 ± 31.6 µM in the data set with A-549 (Homo sapiens, A549, 72 h); 160 ± 61.5 µM in the data set on PC-3 (Homo sapiens, PC-3, 72 h); 191 ± 11.4 µM in the data set with MCF-10A (Homo sapiens, MCF-10A, 72 h); 270 ± 56.3 µM in the data set on MDA-MB-468 (Homo sapiens). Further, the “Biopharmaceutical Classification System (BCS) class” value in data set [6] was “Class II”. Also, the water solubility in data set [6] (pH7) was 105.2 µg/mL (≈ 294 µM).
